Most compounds without a hit are left out; they make up all but 1.8% or so of the library.
MBD2 DNA inh = blocks human MBD2 binding to methylated DNA; inhibition, % at 4.4 µM; TR-FRET, MBD2 binding to methylated oligonucleotide; hit rate 0.31% among 370,000; Q9UBB5; AID 686964; in the data active = inhibition above about 13%
TDP2 absorb = blocks human TDP2 phosphodiesterase activity; AID 720702; O95551; recombinant TDP2, T5PNP hydrolysis, p-nitrophenol absorbance 415 nm; inhibition, % at 12.8 µM; hit rate 0.34% among 370,000;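 active = inhibition above the mean of all tested compounds plus 3 SD, set per campaign, cut at about 25% in these data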;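 note: 0% = DMSO with enzyme and 100% = buffer with substrate but no TDP2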
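Incubation: 2 h at 37 °C; Test system: recombinant human TDP2; Quantity: enzyme 120 nM; Read-out basis: percent inhibition; Medium: 50 mM Tris-HCl pH 7.5 with Mg2+, KCl, DTT, BSA; Repeats: single replicate; Compound: 12.8 µM single point, 1% DMSO; Signal: epi absorbance; Reagent: 5 mM T5PNP chromogenic substrate; Benchmarks: no-enzyme high, DMSO-plus-enzyme low.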
LEDGF integ inh = blocks HIV-1 LEDGF/p75-dependent DNA integration | TR-FRET IN-LEDGF/p75 DNA integration, Eu/Cy5 | inhibition, % at 3.7 µM | hit rate 0.64% among 370,000;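 active = inhibition above the screen-wide mean plus 3 SD, cut at about 13% in these data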;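 note: signal is the Cy5 over europium emission ratio at 671 and 618 nm; 0% = plate median of compound wells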
NSD2 HMT inh = inhibitors of human histone methyltransferase NSD2; inhibition, % at 12.5 µM; AID 743445; NSD2 peptide methylation, AlphaScreen, 120 min; hit rate 0.54% among 310,000; in the data active = inhibition above about 50%
CASP6 VEID inh = caspase-6 (human) enzyme inhibition | AID 686996 | inhibition, % at 12.5 µM | purified caspase-6, Z-VEID-R110 cleavage fluorescence | hit rate 0.53% among 350,000;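 active = mean inhibition across replicates at least about 35%, with every replicate also reaching that limit, limit read from the data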;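 note: 0% = median of neutral control wells and 100% = no fluorescence left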
UHRF1 MBD2 ctr = UHRF1 methyl-DNA binding inhibition; Q96T88; UHRF1 binding to methylated oligo, TR-FRET; inhibition, % at 4.4 µM; hit rate 0.75% among 370,000;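 note: UHRF1 SRA domain binding a hemimethylated CpG hairpin DNA probe; 0% = median of test compound wells and 100% = reference inhibitor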
Target sequence (Q96T88 whole entry, looked up, the tested form may be a part): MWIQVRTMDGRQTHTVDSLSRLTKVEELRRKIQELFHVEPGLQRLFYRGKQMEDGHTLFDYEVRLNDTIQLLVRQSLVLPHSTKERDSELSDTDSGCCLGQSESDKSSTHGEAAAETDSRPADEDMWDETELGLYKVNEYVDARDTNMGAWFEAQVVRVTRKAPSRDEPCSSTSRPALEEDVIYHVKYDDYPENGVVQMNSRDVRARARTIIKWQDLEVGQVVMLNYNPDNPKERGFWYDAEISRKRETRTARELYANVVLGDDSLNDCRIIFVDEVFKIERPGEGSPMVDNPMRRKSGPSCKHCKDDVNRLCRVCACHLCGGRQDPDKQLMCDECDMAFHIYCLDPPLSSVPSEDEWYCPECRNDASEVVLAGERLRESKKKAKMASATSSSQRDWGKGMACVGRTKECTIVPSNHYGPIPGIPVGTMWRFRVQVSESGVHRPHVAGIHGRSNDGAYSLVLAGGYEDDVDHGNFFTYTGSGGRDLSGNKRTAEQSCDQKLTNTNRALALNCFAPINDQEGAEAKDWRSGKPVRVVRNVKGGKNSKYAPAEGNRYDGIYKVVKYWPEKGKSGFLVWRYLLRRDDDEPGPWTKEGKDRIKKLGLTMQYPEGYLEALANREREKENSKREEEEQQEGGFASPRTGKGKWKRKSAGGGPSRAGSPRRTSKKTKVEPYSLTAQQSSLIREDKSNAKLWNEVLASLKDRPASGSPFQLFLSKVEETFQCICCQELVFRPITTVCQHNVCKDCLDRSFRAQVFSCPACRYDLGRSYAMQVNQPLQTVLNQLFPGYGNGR
UHRF1 ctr MBD2 = UHRF1 methyl-oligo binding inhibition as MBD2 counter-screen. hit rate 25% among 1,000. inhibition, % at 4.4 µM. UHRF1 binding to methylated oligonucleotide, TR-FRET. shares compounds with MBD2 DNA inh;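 note: UHRF1 SRA domain binding a labeled hemimethylated CpG hairpin DNA; 0% = vehicle only and 100% = reference inhibitor with vehicle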
MBD2 DBD conf = MBD2-DBD methyl-DNA binding inhibition, TR-FRET confirmation; hit rate 26% among 1,000; shares compounds with MBD2 DNA inh; TR-FRET MBD2-DBD binding to methylated oligonucleotide; inhibition, % at 4.4 µM; in the data active = inhibition above about 14%
* = called active by the depositor; x = no result given; ! = not active in a repeat. Cut-off read from the data, not from the text of the source, unless noted: active = inhibition above about 21%; inactive = the rest.

SMILES | MBD2 DNA inh | TDP2 absorb | LEDGF integ inh | NSD2 HMT inh | CASP6 VEID inh | UHRF1 MBD2 ctr | UHRF1 ctr MBD2 | MBD2 DBD conf
NC(=O)COC(=O)c1cc(Cl)cc(Cl)c1N | 32.3* | -12.0 | -9.4 | -3.3 | -1.5 | 4.6 | 2.8 | 1.7
C[C@@H]1CCCCO[C@H](CN(C)C(=O)Nc2ccc3c(c2)OCO3)[C@H](C)CN([C@H](C)CO)C(=O)c2cc(NC(=O)CCCN(C)C)ccc2O1 | x | x | x | x | 6.7 | x | x | x
COc1ccc(CC(=O)Nc2ccc(OC)c(NC(=O)c3ccco3)c2)cc1 | 15.0* | 6.1 | 2.3 | 6.1 | x | 19.7 | 3.5 | 5.8
Cc1oc2ccc(O)cc2c1C(=O)c1ccc(Br)cc1 | 16.1* | 4.6 | 2.4 | -1.7 | -0.5 | -1.6 | 3.2 | 3.3
CCCCC(=O)Nc1ccc(N2CCN(c3ccc(F)cc3)CC2)cc1 | 33.9* | 0.9 | 5.5 | -5.7 | 3.7 | 3.7 | 3.4 | 1.7
O=C1CCCCC1Nc1ccc(Br)cc1 (stereo not drawn) | 13.2* | 8.2 | -1.1 | -0.3 | -4.0 | 21.5* | 2.0 | 1.4
CCS(=O)(=O)Nc1ccc2c(c1)C(=O)N(C)C[C@H](OC)[C@@H](C)CN(Cc1ccccn1)[C@H](C)CO2 | x | x | x | x | -0.6 | x | x | x
c1ccc2c(c1)C1=NCCN1c1ccccc1-2 | 25.9* | 6.5 | -1.7 | 3.0 | -4.5 | -11.9 | -0.6 | 38.7*
COc1ccccc1C(=O)NC(CCSC)C(=O)NCC(c1ccco1)N(C)C (stereo not drawn) | 3.9 | -6.5 | -7.7 | x | x | 1.9 | x | x
OCCNc1c2ccccc2nc2c(F)c(F)c(F)c(F)c12 | -0.2 | 4.2 | -1.6 | -0.7 | x | -9.5 | x | x
O=C1COc2ccc(C(=O)COC(=O)/C=C/c3ccc(Br)o3)cc2N1 | 18.8* | -1.4 | 24.1* | 0.0 | 28.5 | 45.6* | 43.8* | 32.4*
Nc1ccn([C@@H]2O[C@H](C(=O)Nc3cc(C(F)(F)F)cc(C(F)(F)F)c3)[C@@H](O)[C@H]2O)c(=O)n1 | -3.0 | -12.3 | 7.8 | x | -2.2 | -2.4 | x | x
O=S(=O)(Nc1ccc(Cl)cc1NS(=O)(=O)c1ccccc1)c1ccccc1 | -6.7 | 9.9 | 10.2 | 4.8 | 29.1 | -0.6 | x | x
CC(=O)c1cccc(OCC(=O)N(C)CC(=O)NCc2ccco2)c1 | 22.3* | -6.8 | 30.1* | 6.0 | 49.2* | 49.4* | 43.0* | 17.8*
COc1cccc(S(=O)(=O)N[C@H]2CC[C@H](CC(=O)NC3CCC3)O[C@@H]2CO)c1 | x | x | x | x | -0.5 | x | x | x
Cc1ccc(C)c(S(=O)(=O)N2CCN(C(=O)CSc3ccccc3)CC2)c1 | 3.1 | -4.9 | 1.2 | 0.7 | -0.4 | -5.2 | x | x
O=C(Oc1ccc2c(c1)OCO2)c1cc2c(s1)CCC2 | 24.8* | 12.3 | 12.3 | 2.2 | x | 35.0* | 35.8* | 28.5*
COc1ccc(NC(=O)N[C@@H]2CC[C@H](CCNC(=O)c3cc(Cl)cc(Cl)c3)O[C@H]2CO)cc1 | x | x | x | x | 0.1 | x | x | x
COc1ccc(NC(=O)N(C)C[C@@H]2OCc3cn(nn3)CCCC(=O)N([C@H](C)CO)C[C@H]2C)cc1 | 16.9* | 0.9 | -1.0 | x | -3.4 | 5.7 | 8.8 | 3.8
Cc1ccc(-n2ncc3c(=O)n(CC(=O)OCc4ccccc4)cnc32)cc1 | -8.0 | 3.8 | 0.1 | 1.3 | x | -0.2 | x | x
CS(=O)(=O)c1ccc(C(=O)Nc2nc(-c3ccco3)c(-c3ccco3)s2)cc1 | 40.9* | 7.3 | 89.0* | 3.5 | 22.0 | 88.3* | 12.1 | 4.5
CCOC(=O)c1[nH]c2ccc(OC)cc2c1NC(=O)c1ccc(OC)c(OC)c1 | 15.2* | -12.0 | 1.0 | -1.7 | x | 2.4 | 6.2 | 2.3
CCOC(=O)CSc1nc(C(C)C)nc2sc(C)c(C)c12 | 45.5* | -0.5 | -1.1 | 0.8 | 2.5 | 1.9 | 2.5 | 3.6
C[C@@H]1CN([C@H](C)CO)C(=O)c2cccc(NC(=O)C3CCCCC3)c2O[C@H]1CN(C)C(=O)Nc1ccccc1 | x | x | x | x | -0.5 | x | x | x
C[C@@H]1CCCCO[C@H](CN(C)C(=O)Nc2ccc(F)cc2)[C@H](C)CN([C@H](C)CO)C(=O)c2cc(NS(C)(=O)=O)ccc2O1 | x | x | x | x | 3.6 | x | x | x
SMILES | MBD2 DNA inh | TDP2 absorb | LEDGF integ inh | NSD2 HMT inh | CASP6 VEID inh | UHRF1 MBD2 ctr | UHRF1 ctr MBD2 | MBD2 DBD conf
S=C(NCc1ccc(Cl)cc1)NCc1ccccn1 | 3.7 | -1.9 | -5.3 | 4.2 | 1.5 | -0.6 | x | x
CCOC(=O)C1CCN(S(=O)(=O)c2ccc3c(c2)CCCN3C(C)=O)CC1 | -1.0 | 5.0 | -0.5 | -4.3 | x | 0.4 | x | x
CCN(CC)CCNC(=O)c1ccc2c(c1NCCO)C(=O)c1ccccc1C2=O | 21.6* | 15.9 | 10.5 | x | 35.8* | 4.4 | 15.1 | 29.8*
Nc1c(C(=O)Nc2ccc(F)cc2)sc2nc(-c3ccco3)ccc12 | -5.6 | -10.3 | 5.4 | 0.8 | x | -0.6 | x | x
Cc1ccc(C)c(S(=O)(=O)N2CCN(c3ncccn3)CC2)c1 | 15.2* | -5.0 | -2.3 | -2.5 | -1.3 | 2.7 | 8.5 | 3.1
C[C@H](NC(=O)C[C@H]1C[C@@H]2c3cc(NC(=O)C4CCOCC4)ccc3O[C@@H]2[C@@H](CO)O1)c1ccccc1 | x | x | x | x | 1.3 | x | x | x
C[C@@H]1CCCCO[C@@H](CN(C)Cc2ccc(C(F)(F)F)cc2)[C@H](C)CN([C@@H](C)CO)C(=O)c2cc(NS(=O)(=O)c3ccc(Cl)cc3)ccc2O1 | x | x | x | x | -0.7 | x | x | x
CC(C)NC(=O)Cn1c(SCC(=O)c2ccc(F)cc2)nc2ccccc21 | 14.0* | 23.4 | 8.7 | -0.1 | x | 21.8* | 5.6 | 3.3
O=[N+]([O-])c1ccc(NN=Cc2cc(Br)ccc2O)nc1 | 18.4* | 1.4 | -0.4 | 4.0 | 6.2 | -2.7 | 3.9 | 0.6
O=C1c2cccc(NCCNCCO)c2C(=O)c2cccc(NCCNCCO)c21 | 107.0* | 3.8 | 6.5 | x | -21.1 | 93.4* | 92.7* | 107.6*
Cc1ccc2nc(Cl)c3cc(C(=O)NCCCN4CCCC4)sc3c2c1 | 15.5* | -10.8 | -3.3 | x | -68.0 | -4.4 | 7.9 | 16.4*
CCCc1cc(=O)[nH]c2nnc(SCC(=O)Nc3cccc(NC(C)=O)c3)n12 | 15.5* | -1.6 | -1.1 | -2.5 | 1.3 | 1.1 | 4.7 | 6.0
COC1=C(Nc2ccc(OC)cc2)C(=O)C(OC)=C(Nc2ccc(OC)cc2)C1=O | 1.6 | 2.8 | -4.5 | 1.0 | 2.7 | -3.4 | x | x
Cn1c(C(=O)N2CCCC(C(=O)NCc3cccs3)C2)cc2sccc21 (stereo not drawn) | -4.9 | -8.8 | 5.5 | x | 10.4 | -0.1 | x | x
O=[N+]([O-])c1ccccc1/C=N/OCc1ccccc1 | -3.4 | 6.0 | 0.6 | 0.6 | 1.6 | 1.9 | x | x
